Conditions in all cases: Glycine max
Substrate in series [1]: O=c1cc(-c2ccc(O)c(O)c2)oc2cc(O)ccc12
The experiment in a line: (§1) Activity at soybean LOX-1 using linoleic acid as substrate at 25 uM preincubated for 5 mins followed by substrate addition by Michaelis-Menten plot analysis. The method, boiled down: (§2)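 Soybean LOX-1 (supplied lyophilized) kinetic assay. Enzyme pre-incubated with inhibitor 5 min, then linoleic acid added. Conversion to the cis,trans-hydroperoxide followed at 234 nm at 30 °C with continuous soft shaking. Readings every 30 s for 10 min; rate taken as the 0–3 min slope. Three inhibitor concentrations tested against three substrate concentrations. Inhibition type assigned by nonlinear Michaelis–Menten fitting and Lineweaver–Burk plots. At least four experiments, each in triplicate.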

Substrate in series [2]: O=c1cc(-c2ccccc2)oc2cc(O)cc(O)c12
The series is described as §1. The method, boiled down:
as §2

Substrate in series [3]: O=c1c(O)c(-c2ccc(O)c(O)c2)oc2cc(O)cc(O)c12
The description is as §1. An outline of the steps:
as §2

Substrate in series [4]: O=c1cc(-c2ccc(O)c(O)c2)oc2ccccc12
Described as §1. An outline of the steps: as §2

Substrate in series [5]: O=c1cc(-c2ccc(O)c(O)c2)oc2cccc(O)c12
The series is described as §1. An outline of the steps: as §2

Substrate in series [6]: O=c1cc(-c2ccc(O)cc2)oc2cc(O)cc(O)c12
The description is as §1. An outline of the steps: as §2

Substrate in series [7]: O=c1cc(-c2cccc(O)c2)oc2cc(O)cc(O)c12
The series can be described thus: (§3) Activity at soybean LOX-1 using linoleic acid as substrate at 50 uM preincubated for 5 mins followed by substrate addition by Michaelis-Menten plot analysis. An outline of the steps:
as §2

Substrate in series [8]: O=c1cc(-c2ccc(O)cc2)oc2cccc(O)c12
The series is described as §3. The method, boiled down: as §2

Substrate in series [9]: O=c1cc(-c2ccc(O)c(O)c2)oc2cc(O)cc(O)c12
The series is described as §3. An outline of the steps:
as §2

Substrate in series [10]: O=c1cc(-c2ccc(O)c(O)c2)oc2cccc(O)c12
The series is described as §3. The method, boiled down:
as §2

Substrate in series [11]: O=c1cc(-c2cccc(O)c2)oc2cc(O)cc(O)c12
The series can be described thus: (§4) Activity at soybean LOX-1 using linoleic acid as substrate at 100 uM preincubated for 5 mins followed by substrate addition by Michaelis-Menten plot analysis. The method, boiled down: as §2

Substrate in series [12]: O=c1c(O)c(-c2ccc(O)c(O)c2)oc2cc(O)cc(O)c12
The series is described as §4. An outline of the steps:
as §2

Substrate in series [13]: O=c1cc(-c2ccc(O)cc2)oc2cc(O)cc(O)c12
Described as §4. An outline of the steps:
as §2

Substrate in series [14]: O=c1cc(-c2ccc(O)c(O)c2)oc2cc(O)ccc12
The series can be described thus: (§5) Activity at soybean LOX-1 using linoleic acid as substrate at 10 uM preincubated for 5 mins followed by substrate addition by Michaelis-Menten plot analysis. An outline of the steps:
as §2

Substrate in series [15]: O=c1cc(-c2ccccc2)oc2cc(O)cc(O)c12
The series is described as §5. The method, boiled down: as §2

Substrate in series [16]: O=c1cc(-c2ccc(O)cc2)oc2cccc(O)c12
Described as §5. An outline of the steps: as §2

Substrate in series [17]: O=c1cc(-c2ccc(O)c(O)c2)oc2ccccc12
The description is as §5. The method, boiled down: as §2

Substrate in series [18]: O=c1cc(-c2ccc(O)c(O)c2)oc2cc(O)cc(O)c12
The series is described as §5. An outline of the steps:
as §2

The Km is the substrate concentration at which the rate is half of its maximum.

B1: Seed linoleate 13S-lipoxygenase-1 (Glycine max), P08170 (protein)
chain: MFSAGHKIKGTVVLMPKNELEVNPDGSAVDNLNAFLGRSVSLQLISATKADAHGKGKVGKDTFLEGINTSLPTLGAGESAFNIHFEWDGSMGIPGAFYIKNYMQVEFFLKSLTLEAISNQGTIRFVCNSWVYNTKLYKSVRIFFANHTYVPSETPAPLVSYREEELKSLRGNGTGERKEYDRIYDYDVYNDLGNPDKSEKLARPVLGGSSTFPYPRRGRTGRGPTVTDPNTEKQGEVFYVPRDENLGHLKSKDALEIGTKSLSQIVQPAFESAFDLKSTPIEFHSFQDVHDLYEGGIKLPRDVISTIIPLPVIKELYRTDGQHILKFPQPHVVQVSQSAWMTDEEFAREMIAGVNPCVIRGLEEFPPKSNLDPAIYGDQSSKITADSLDLDGYTMDEALGSRRLFMLDYHDIFMPYVRQINQLNSAKTYATRTILFLREDGTLKPVAIELSLPHSAGDLSAAVSQVVLPAKEGVESTIWLLAKAYVIVNDSCYHQLMSHWLNTHAAMEPFVIATHRHLSVLHPIYKLLTPHYRNNMNINALARQSLINANGIIETTFLPSKYSVEMSSAVYKNWVFTDQALPADLIKRGVAIKDPSTPHGVRLLIEDYPYAADGLEIWAAIKTWVQEYVPLYYARDDDVKNDSELQHWWKEAVEKGHGDLKDKPWWPKLQTLEDLVEVCLIIIWIASALHAAVNFGQYPYGGLIMNRPTASRRLLPEKGTPEYEEMINNHEKAYLRTITSKLPTLISLSVIEILSTHASDEVYLGQRDNPHWTSDSKALQAFQKFGNKLKEIEEKLVRRNNDPSLQGNRLGPVQLPYTLLYPSSEEGLTFRGIPNSISI
As for B1, the Michaelis-Menten constant (Km) in [1] is 190 µM; in series [2] it was 55 µM; in [3], 129 µM; in [4], 191 µM; in [5], 104 µM; in [6], 191 µM. Besides, the Km in [7] worked out at 145 µM; in series [8], 61.3 µM; in series [9], 148 µM; in series [10], 46.4 µM; in series [11], 111 µM; in series [12] it was 100 µM. Also, the Km in [13] came out at 191 µM; in series [14], 97.4 µM; in series [15], 71 µM; in [16], 105 µM; in series [17], 137 µM; in [18], 190 µM. For the same protein, the Vmax in series [3] came out at 0.008 µM; in series [9], 0.009 µM; in series [12] it was 0.006 µM; in [18] it was 0.012 µM.

These data come from ChEMBL document CHEMBL3102734, “Inhibition of LOX by flavonoids: a structure-activity relationship study” (Eur J Med Chem, 2014).
